For series [1], the system named is Mycobacterium tuberculosis. As to the kind of experiment: Antibacterial activity against Mycobacterium tuberculosis H37Rv ATCC 27294 after 24 hrs by alamar blue assay. Format: functional. The following applies: H37Rv ATCC 27294, 24 h. A digest of the protocol:
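Microplate Alamar Blue assay on M. tuberculosis ATCC 27294 in Middlebrook 7H9 broth, with compounds serially diluted on the plate (final 0.01–20.0). Water in the outer wells limited evaporation. Sealed plates were incubated at 37 C for five days, then a fresh 1:1 Alamar Blue/10% Tween 80 mix was added for 24 h. MIC is the lowest concentration preventing the blue-to-pink change.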

Series [2] can be described thus: Partition coefficient, log P of the compound. In kind it is physicochemical. The following applies: octanol/water. A digest of the protocol:
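Computed in silico from structure with an online molecular-property calculation server's logP method, not measured by experimental partitioning.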

Converted amounts (≈) assume the structure as drawn.

On to `N[C@@H](Cc1ccccc1)[C@H](O)CN(Cc1ccc2c(c1)OCO2)S(=O)(=O)c1ccc(F)cc1`, for which inhibition of growth in series [1] (MIC) required 211 µM (≈ 99.7 µg/mL). The logP in series [2] worked out at 1.64.
In the case of `CC(C)(C)OC(=O)N[C@@H](Cc1ccccc1)[C@H](O)CN(Cc1ccc2c(c1)OCO2)S(=O)(=O)c1ccc(F)cc1`, the MIC in series [1] is greater than 500 µM. The compound also gave a logP in series [2] of 5.38.
Consider `COc1ccc(S(=O)(=O)N(Cc2ccc3c(c2)OCO3)C[C@@H](O)[C@H](Cc2ccccc2)NC(=O)OC(C)(C)C)cc1`, for which, in series [1], the MIC was greater than 500 µM. Besides, the lipophilicity (logP) in series [2] worked out at 6.36.
As for `CC(C)(C)OC(=O)N[C@@H](Cc1ccccc1)[C@H](O)CN(Cc1ccc2c(c1)OCO2)S(=O)(=O)c1ccc(Br)cc1`, the MIC in series [1] is greater than 500 µM. The compound also showed a logP in series [2] of 7.11.
As to `CC(C)(C)OC(=O)N[C@@H](Cc1ccccc1)[C@H](O)CN(Cc1ccc2c(c1)OCO2)S(=O)(=O)c1ccc(N)cc1`, in series [1], the MIC is greater than 500 µM. Further, in series [2], the logP is 6.47.
As to `N[C@@H](Cc1ccccc1)[C@H](O)CN(Cc1ccc2c(c1)OCO2)S(=O)(=O)c1ccc([N+](=O)[O-])cc1`, in series [1], the MIC is greater than 500 µM. In series [2], this compound showed a logP of 2.52.
Taken in the same sequence, the figures for `CC[C@@H](CO)NCCN[C@@H](CC)CO` [ETHAMBUTOL] were 15.9 µM (≈ 3.25 µg/mL) and 0.35.
Taken in the same sequence, the figures for `N[C@@H](Cc1ccccc1)[C@H](O)CN(Cc1ccc2c(c1)OCO2)S(=O)(=O)c1ccc(Br)cc1` were 23.5 µM (≈ 12.5 µg/mL) and 3.37.
`N[C@@H](Cc1ccccc1)[C@H](O)CNCc1ccc2c(c1)OCO2`: in series [1], the MIC came to 318 µM (≈ 100 µg/mL). Moreover, in series [2], the logP is 1.41.
`Cc1ccc(S(=O)(=O)N(Cc2ccc3c(c2)OCO3)C[C@@H](O)[C@@H](N)Cc2ccccc2)cc1` had an MIC in series [1] of 106 µM (≈ 49.7 µg/mL). Further, the logP in series [2] is 3.01.
As to `CC(C)(C)OC(=O)N[C@@H](Cc1ccccc1)[C@H](O)CN(Cc1ccc2c(c1)OCO2)S(=O)(=O)c1ccc([N+](=O)[O-])cc1`, the MIC in series [1] was greater than 500 µM. Also, the logP in series [2] was found to be 6.26.
`Cc1ccc(S(=O)(=O)N(Cc2ccc3c(c2)OCO3)C[C@@H](O)[C@H](Cc2ccccc2)NC(=O)OC(C)(C)C)cc1` came in with an MIC in series [1] greater than 500 µM. The same compound had a logP in series [2] of 6.75.
On the same counts, the results for `COc1ccc(S(=O)(=O)N(Cc2ccc3c(c2)OCO3)C[C@@H](O)[C@@H](N)Cc2ccccc2)cc1` are 51.6 µM (≈ 25 µg/mL) and 2.62.
In turn, `CC(C)(C)OC(=O)N[C@@H](Cc1ccccc1)[C@H](O)CNCc1ccc2c(c1)OCO2` gave a minimal inhibitory concentration (MIC) in series [1] of 241 µM (≈ 99.9 µg/mL). In addition, the logP in series [2] was 5.15.
